Test results taken from ChEMBL document CHEMBL1122353, “DNA binding studies of 7-bulky-substituted actinomycin analogues” (J Med Chem, 1983).
*1 amine or outer side, *2 acyl side, *3 side chain or, on linkers, in order; H or OH if unused. Where a SMILES comes first, the peptide text is derived from it. Bridges are numbered along the chain shown (N, C = ends). Roman numbers before positions name the chains, in order. [ ]: non-standard residue; d: D form. Actinocin(9to1) = Cc1c2oc3c(C)ccc(C(=O)[*:1])c3nc-2c(C(=O)[*:2])c(N)c1=O; NMeV = CN[C@H](C(=O)O)C(C)C; Sar = CNCC(=O)O

Legend:
DNA (Bos taurus) = experiment: Apparent binding constant for calf thymus DNA
Nucleic Acid [1] = experiment: Time constant of slowest dissociation step of drug from DNA complex; format: functional
How it was run: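 Purified calf thymus DNA–drug complexes were held in 0.01 M phosphate buffer (pH 7.0) at 20 °C, with a DNA (nucleotide):drug ratio of 20:1. 5% NaDodSO4 was added to sequester free drug. Absorbance decay was followed over time at a wavelength chosen for each drug (430–492 nm). τ was taken as the time constant of the slowest dissociation step.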

Nucleic Acid [2] = experiment: Increase in thermal denaturation temperature of calf thymus DNA; format: functional; settings: Bos taurus

Compound: Cc1c2oc3c(C)c(O)c(N)c(C(=O)N4OC(=O)[C@H](C(C)C)N(C)C(=O)CCNC(=O)[C@@H]5CCCN5C(=O)[C@H](C(C)C)NC(=O)[C@@H]4[C@@H](C)O)c3nc-2c(C(=O)N2OC(=O)[C@H](C(C)C)N(C)C(=O)CCNC(=O)[C@@H]3CCCN3C(=O)[C@H](C(C)C)NC(=O)[C@@H]2[C@@H](C)O)c/c1=N/Cc1ccc(Cl)c(Cl)c1
- K app (DNA (Bos taurus)): 2.6e+07 M⁻¹
- rel T (Nucleic Acid [1]): 60
- ΔTm (Nucleic Acid [2]): 7 °C

Compound: Cc1c2oc3c(C)c(O)c(N)c(C(=O)N4OC(=O)[C@H](C(C)C)N(C)C(=O)CCNC(=O)[C@@H]5CCCN5C(=O)[C@H](C(C)C)NC(=O)[C@@H]4[C@@H](C)O)c3nc-2c(C(=O)N2OC(=O)[C@H](C(C)C)N(C)C(=O)CCNC(=O)[C@@H]3CCCN3C(=O)[C@H](C(C)C)NC(=O)[C@@H]2[C@@H](C)O)c/c1=N/Cc1ccc[nH]1
- K app (DNA (Bos taurus)): 9.2e+07 M⁻¹
- rel T (Nucleic Acid [1]): 225
- ΔTm (Nucleic Acid [2]): 16 °C

Compound: Cc1c2oc3c(C)ccc(C(=O)N[C@@H]4C(=O)N[C@H](C(C)C)C(=O)N5CCC[C@H]5C(=O)N(C)CC(=O)N(C)[C@@H](C(C)C)C(=O)O[C@@H]4C)c3nc-2c(C(=O)N[C@@H]2C(=O)N[C@H](C(C)C)C(=O)N3CCC[C@H]3C(=O)N(C)CC(=O)N(C)[C@@H](C(C)C)C(=O)O[C@@H]2C)c(N)c1=O (I: T[dV]P[Sar][NMeV] / II: T[dV]P[Sar][NMeV]; ester I:1-I:C, II:1-II:C; linker I:N-II:N via Actinocin(9to1))
- rel T (Nucleic Acid [1]): 100
- ΔTm (Nucleic Acid [2]): 8 °C

Compound: Cc1c2oc3c(C)c(O)c(N)c(C(=O)N4OC(=O)[C@H](C(C)C)N(C)C(=O)CCNC(=O)[C@@H]5CCCN5C(=O)[C@H](C(C)C)NC(=O)[C@@H]4[C@@H](C)O)c3nc-2c(C(=O)N2OC(=O)[C@H](C(C)C)N(C)C(=O)CCNC(=O)[C@@H]3CCCN3C(=O)[C@H](C(C)C)NC(=O)[C@@H]2[C@@H](C)O)cc1=N
- K app (DNA (Bos taurus)): 2.3e+07 M⁻¹
- rel T (Nucleic Acid [1]): 125
- ΔTm (Nucleic Acid [2]): 8 °C
